Results reported in PubChem BioAssay AID617 (SRMLSC, 2007).

These compounds were tested on E. coli BW25113 ΔtolC growth inhibition, OD615 (assay: E. coli ΔtolC antibacterial growth inhibition – strain BW25113 ΔtolC::kan, dose response (AID 617)).
Summary of the method: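 Material: E. coli BW25113 ΔtolC::kan bacteria; input: inoculum from 1:1000-diluted 1.5 h subculture; medium: kanamycin-containing LB broth, 50 µg/mL; dosing: compounds in serially diluted dose-response series; incubation: 20 h exposure at 37 °C; measured by: absorbance at 615 nm; control set: chloramphenicol control, 30 µM final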

Structure (SMILES) | IC50 [µM]
CCCCC(=O)c1c(O)c2ccccc2oc1=O | 7.48
Cc1ccc2c3c1C1(C(=O)N3C(C)(C)CC2C)C(C#N)=C(N)Oc2cc(O)ccc21 (stereo not given) | 2.96
COC(=O)c1cn(NC(=O)c2cnccn2)c(=O)c2ccccc12 | 2.44
CCn1c(SCC(=O)Nc2nc(-c3ccccc3)cs2)nnc1-c1ccccc1O | 6.69
Cc1cccc(N=c2oc3cc(O)ccc3cc2C(N)=O)c1 | 23
O=C(CC1CCCCC1)c1c(O)c2ccccc2oc1=O | 1.72
N#CC(C#N)=c1ccc2c(c1)N1C3=C(CCCC3)CC3CCCCC31N=2 (stereo not given) | 75.6
CCCCCn1c(CN2CCN(c3cccc(Cl)c3)CC2)nc2c1c(=O)n(C)c(=O)n2C | 15.2
CCC(C(=O)Nc1ccccc1OC)n1c(C(=O)OC)cc2ccsc21 (stereo not given) | 10.9
O=c1c2ccccc2n(Cc2ccc(F)cc2)c(=O)n1C1CCCC1 | 9.26
CN1/C(=C\C(=O)COc2ccc3c(c2)OCO3)C(C)(C)c2ccccc21 | 11.2
CC1(C)CC(=O)C=C(NCCN2CCN(C(=O)Nc3ccc(Cl)c(Cl)c3)CC2)C1 | 20.3
CCOC(=O)c1ccc(N2C(=O)c3n[nH]c(C)c3C2c2ccc(OC)cc2OC)cc1 (stereo not given) | 16.8
Cc1ccc(C2(c3ccc(C)cc3)NC(=O)N(Cc3c(C)noc3C)C2=O)cc1 | 6.45
CCc1nc(N2CCCCC2C)c2oc3ccccc3c2n1 (stereo not given) | 13.6
CC1CCN(S(=O)(=O)c2cccc(C(=O)NCc3cccs3)c2)CC1 | 33.4
CCn1c2ccccc2c2cc(C3C(C#N)=C(N)Oc4n[nH]c(COC)c43)ccc21 (stereo not given) | 22.7
COc1ccc(Cl)cc1N(C)C(=O)CCc1nc(-c2ccc(C)cc2)no1 | 15.2
Cc1ccc(-c2nnn(CC(=O)N(Cc3ccco3)C(C(=O)NC(C)(C)C)c3cccs3)n2)o1 (stereo not given) | 23.3
COc1ccccc1Cc1nc(-c2ccc(Br)o2)no1 | 19.7
CCC(Sc1nnc(-c2ccc(C)c(Cl)c2)n1CC)C(=O)Nc1nccs1 (stereo not given) | 14.9
CCOC(=O)C1=C(N)OC2=C(C(=O)CCC2)C12C(=O)N1c3c(ccc(C)c32)C(C)=CC1(C)C (stereo not given) | 13.8

Structure (SMILES) | IC50 [µM]
CCN(C(=O)c1cc2cc3ccc(C)cc3nc2o1)c1ccc(OC)cc1 | 19
CSc1ccc(S(=O)(=O)Nc2ccc(N3CCOCC3)c(Cl)c2)cc1 | 6.56
O=C(CSc1nnc2scc(-c3ccccc3)n12)Nc1nsc(-c2ccccc2)n1 | 13.1
CC(C)(C)N1C(=O)Cc2c1nc(N)c1c(N)nc(N3CCCCC3CO)c(C#N)c21 (stereo not given) | 6.59
COc1ccccc1N1CCN(C(=O)COc2ccc(C)cc2Br)CC1 | 25.9
Oc1ccc(-c2[nH]ncc2-c2ccc(Cl)cc2)c(O)c1 | 11.1
CCCCCCN=C(CC)c1c(O)n(CCCC)c(=O)[nH]c1=O | 11.8
CCC(=O)N1CCN(c2cc3c(cc2F)c(=O)c(C(=O)O)cn3CC)CC1 | < 0.2
Cc1nc2nc(-c3ccco3)[nH]n2c(=O)c1Cc1ccccc1 | 5.98
CC1=CCC(COC(=O)Nc2ccccc2)CC1 (stereo not given) | 26.8
Cc1cc2c(cc(C(=O)OCC(=O)NCc3cccs3)n2C(C)C)o1 | 25
Cc1ccc(O)c(-c2cc3ccccc3[nH]2)c1 | 11.7
CC1CCc2c(C(=O)Oc3cccc(-n4cnnn4)c3)csc2C1 (stereo not given) | 20.2
CS(=O)(=O)N1CCc2cc(-c3csc(NC(=O)Cc4cccs4)n3)ccc21 | 21.7
Cc1nc(N2CCN(Cc3ccc4c(c3)OCO4)CC2)c2oc3ccccc3c2n1 | 11.6
c1ccc(-c2oc3ncnc(NCCN4CCOCC4)c3c2-c2ccccc2)cc1 | 11.8
O=C(Nc1nnc(-c2ccccc2)o1)c1nc2ccccc2s1 | 1.34
CCOC(=O)c1c(CN2CCOCC2)n(-c2ccccc2)c2ccc(O)cc12 | 18.3
O=C(Nc1nc2n(n1)C(c1ccc(Cl)cc1)CC(c1ccc(Cl)cc1)N2)c1ccco1 (stereo not given) | 4.7
CCOc1cc(-c2c(C#N)c(=O)[nH]c3c2c(C)nn3-c2ccc(F)cc2)ccc1O | 2.48
C=CCNc1ncnc2c1[nH]c1ccc(C)cc12 | 2.38
CCCCCCc1ccc(-c2ncc(N)cn2)cc1 | 16.6

Structure (SMILES) | IC50 [µM]
CCCN(CCC)S(=O)(=O)c1ccc(C(=O)Nc2nnc(-c3cccc(OC)c3)o2)cc1 | 0.26
Cc1ccc(C)c(Cn2c(CN(C)Cc3ccccc3)nc3c2c(=O)n(C)c(=O)n3C)c1 | 14.2
O=C(Nc1nnc(-c2ccc(Cl)cc2)o1)c1ccccc1Br | 0.4
O=C(CCc1nc(-c2ccccc2F)no1)Nc1ccc(Oc2ccccc2)cc1 | 9.55
COc1cccc(NC(=O)N2CCN(c3cccc(C)c3C)CC2)c1 | 13.4
CC(C)OCCCNc1ncnc2c1[nH]c1ccccc12 | 5.88
O=S(=O)(Nc1ccc(S(=O)(=O)N2CCCCC2)cc1)c1ccc(Br)s1 | 4.39
Oc1c(C(c2ccco2)N2CCN(C(c3ccccc3)c3ccccc3)CC2)sc2ncnn12 (stereo not given) | 13.3
CSc1nc(-c2ccccc2)nc(N2CCCC2)c1C(C)=O | 12.7
O=C(Nc1nnc(C2CC2)s1)c1cc(-c2ccccc2)nn1-c1ccccc1 | 6.41
COc1ccc(-c2cnc(SCC(=O)Nc3cc(C)on3)n2Cc2ccco2)cc1 | 35.7
Cc1cc(N2C3CCC2CC(O)(c2ccc(F)cc2)C3)nc(-c2ccccc2)n1 (stereo not given) | 7.11
O=C1C2=C(Nc3ccccc3SC2c2ccco2)c2ccccc21 (stereo not given) | < 0.2
CCCOC(=O)c1ccc(Oc2c(-c3ccc(O)cc3O)n[nH]c2C)cc1 | 3.26
Cc1cc(C(=O)OCc2nnc(-c3ccccc3)o2)c(C)n1-c1ccccc1 | 9.88
CCC(C(=O)N1CCN(c2cccc(Cl)c2)CC1)c1ccccc1 (stereo not given) | 14.2
COc1ccc2nc(NC(=O)C3COc4ccccc4O3)sc2c1 (stereo not given) | 14.5
Oc1cccc(Nc2nc(NCC3CCCO3)c3ccccc3n2)c1 (stereo not given) | 4.68
Cc1nc2ncnn2c(N2CCN(C(c3ccccc3)c3ccccc3)CC2)c1C | 6.96
Fc1cccc(Cl)c1Cn1nnc(-c2ccc3c(c2)OCO3)n1 | 20.3
Cc1cc(C)c(C#N)c(SCC(=O)OC2CCCCC2)n1 | 19.1
CC(=O)OCC1=C(C(=O)O)N2C(=O)[C@@H](NC(=O)Cc3cccs3)[C@H]2SC1 | 1.01

Structure (SMILES) | IC50 [µM]
CC1CCCCC1n1c(=S)[nH]c2ccccc2c1=O (stereo not given) | 5.91
Cc1ccc(C)c2[nH]c(=O)c(CN(CC3CCCO3)S(=O)(=O)c3ccc4c(c3)OCCO4)cc12 (stereo not given) | 38.6
Cc1noc(C)c1C(=O)Nc1sc(C)c(-c2ccccc2)c1C#N | 9.36
CCOC(=O)C1CCN(C(=O)c2oc3ccc(S(=O)(=O)N4CCCCCC4)cc3c2C)CC1 | 21.6
CCOC(=O)c1cnc(-n2nc(C)cc2C)nc1Nc1ccc(N(C)C)cc1 | 13.7
CCOC(=O)c1c(C)c(C(=O)Nc2cc(OC)ccc2OC)c(C)n1CC | 24.3
O=C(O)C1CC=CCC1C(=O)Nc1ccc(S(=O)(=O)N2CCCc3ccccc32)cc1 (stereo not given) | 8.93
CC1CCc2cc(F)ccc2N1C(=O)c1cc2nc(-c3ccco3)cc(C(F)(F)F)n2n1 (stereo not given) | 11.2
Cc1cccc(-c2nc(CS(=O)CC(=O)NCCCSC3CCCCC3)c(C)o2)c1 (stereo not given) | 10.1
Cc1ccc2[nH]c3c(c2c1)CCc1cn[nH]c1-3 | 17.8
c1ccc(CC2CCN(Cc3nc(-c4ccccc4)no3)CC2)cc1 | 13.4
Cc1ccc(-c2csc3ncn(-n4c(C)ccc4C)c(=O)c23)o1 | 14.9
CCN(CCCNC(=O)c1[nH]c(C)c(C(C)=O)c1C)c1cccc(C)c1 | 8.23
CCOc1ccc(S(=O)(=O)Nc2cc(Cl)ccc2O)cc1 | 9.22
CC1=CC(C)(C)N2C(=O)C3(SCC(=O)N3c3ccc(O)cc3)c3cc(C)cc1c32 (stereo not given) | 11.8
Oc1ccc2c(c1)oc1cc(O)ccc12 | 16.6
Cc1ccc(C)c(N2CCN(C(=O)c3ccc(NS(=O)(=O)c4c(C)noc4C)cc3)CC2)c1 | 13.6
CC1CCCC(C)N1C(=O)CN1CCN(c2nc(-c3ccc(F)cc3)cs2)CC1 (stereo not given) | 12
O=C(Nc1cccc(-c2nnc(-c3ccccc3)o2)c1)c1ccc(Br)o1 | 5.69
O=C(NCc1ccccc1)c1c[nH]c2ccc(S(=O)(=O)Nc3ccc4c(c3)OCCO4)cc2c1=O | 9.4
COC(=O)c1ccc(OC)c(CSc2nnc(COc3ccccc3)o2)c1 | 23.1
CCN(CCCNC(=O)CCc1nc(-c2ccc(C)cc2)no1)c1cccc(C)c1 | 68.8

Structure (SMILES) | IC50 [µM]
O=C(c1ccc(COc2ccccc2Cl)o1)N1CCN(c2ccccc2)CC1 | 8.64
CC(C)(C)OC(=O)N1CCC[C@H]1c1nnc(SCc2ccc(Cl)cc2Cl)o1 | 11
CC(C)N(Cc1nc(-c2ccccc2)no1)C(=O)c1ccc(Cl)cc1 | 19.5
Clc1cccc(NCc2nnc(SCc3ccccc3)o2)c1 | 9.57
COC(=O)C1=C(N)Oc2cc(C)n(Cc3ccco3)c(=O)c2C1c1cccc(Cl)c1 (stereo not given) | 26.5
CC(C)N(Cc1nc(-c2ccc(Cl)cc2)no1)C(=O)c1cccs1 | 18.9
COc1ccc(Cn2nnnc2C(C(C)C)N2CCc3ccccc32)cc1 (stereo not given) | 12.7
COc1ccc(-c2noc(C)c2-c2ccc3ccccc3n2)c(O)c1 | 8.91
Cc1ccc(-n2c(C)cc(C(=O)COC(=O)c3c(C)noc3C)c2C)cc1 | 5.61
CC(O)c1c(OCc2ccccc2)ncnc1OCc1ccccc1 (stereo not given) | 10.7
O=c1c2cc3ccccc3n2cnn1Cc1ccccc1F | 17.2
COc1ccc(C2(O)CC3CCC(C2)N3c2nc(C)cc(C)c2C#N)cc1 (stereo not given) | 24.6
O=C(Nc1cccc(Cl)c1)N(CCCN1CCOCC1)Cc1ccccc1F | 7.19
O=C(CSc1nnc(Cc2ccccc2)n1Cc1ccco1)NC12CC3CC(CC(C3)C1)C2 | 61.8
CN(C)c1ccc(C2C=C(c3ccc(Cl)cc3OC(F)F)Nc3ncnn32)cc1 (stereo not given) | 1.95
Cc1csc(NC(=O)c2cccc(Cn3nc(C)c(Br)c3C)c2)n1 | 10.3
CCOC(=O)C1Cn2c(nc3c(c2=O)C(C)(CC)Cc2ccccc2-3)S1 (stereo not given) | 24.2
Cc1nn(-c2ccccc2)c2sc(-c3n[nH]c(=S)o3)cc12 | 4.43
c1csc(-c2nc3nc4ccccc4nc3n2Cc2ccc3c(c2)OCO3)c1 | 9.62
O=C1c2ccccc2C(Nc2cccc(C(F)(F)F)c2)N1Cc1ccco1 (stereo not given) | 7.32
N#C/C(=C\c1ccco1)Sc1nc2ccccc2s1 | 8.6
COc1ccc(NC(=O)c2ccc(Cl)c(S(=O)(=O)N3CCc4ccccc4C3)c2)cn1 | 8.1
